An excerpt weighted towards active compounds, which were near 1.9% of everything screened.
XiGFP reactiv: activators of inactive X chromosome reactivation, primary screen, imaging, XiGFP fibroblasts, GFP high-content imaging, set 2. AID 743238, 2013. hit rate 0.055% among 360,000. activation, % at 7.58 µM. XiGFP mouse fibroblasts, % GFP-positive cells imaging, 3 d; cells co-treated with 5-aza-dC sensitizer; scaled so ellipticine positive control = 100%;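 active = mean normalized replicate activation at least 10% and every replicate at or above 10%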
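assay system = SV40-immortalized XiGFP fibroblast cells, line 68-5-11 | buffer or medium = DMEM plus 5-aza-dC sensitizer | doses = single-point pinned compound dosing | times = 3-day compound exposure, then 15 min fixation at room temperature | benchmarks = positive control ellipticine, 6 µM final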
Rpn11 inh: Rpn11 (PSMD14) deubiquitinase inhibitors, primary screen, biochemical, fluorescence polarization, uHTS. 26S proteasome non-ATPase regulatory subunit 14 (Homo sapiens), O00487. human 26S proteasome, Ub4-pepOG fluorescence polarization; 20S core pre-blocked with epoxomicin. inhibition, % at 20 µM. hit rate 0.59% among 360,000;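 active = inhibition at 20 µM, scaled to each plate's controls, above about 33%, limit read from the data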
Rin1 Abl inh: inhibitors of Rin1-Abl protein binding, primary screen, biochemical, TR-FRET; Tyrosine-protein kinase ABL1 (Homo sapiens) + Ras and Rab interactor 1 (Homo sapiens), …; inhibition, % at 7.35 µM; hit rate 0.4% among 360,000; in the data active = inhibition above about 5%, passing the limit was not always enough
NadD block: inhibitors of S. aureus NadD, primary screen, biochemical, colorimetric, uHTS | Nicotinate-nucleotide adenylyltransferase NadD (Staphylococcus aureus N315) | purified NadD enzyme, colorimetric absorbance read-out | inhibition, % at 20 µM | hit rate 0.78% among 360,000 | AID 602399, 2012; in the data active = inhibition above about 26%
ABHD5 PLIN5 PPI: ABHD5-PLIN5 interaction inhibitors, primary screen, cell lysate, split luciferase complementation, luminescence; Perilipin-5 (Homo sapiens) + 1-acylglycerol-3-phosphate O-acyltransferase ABHD5 (Homo …; Split G. princeps luciferase complementation, 4 h; inhibition, % at 4 µM; hit rate 0.78% among 360,000; AID 602281, 2012;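 active = inhibition above the mean inhibition across every tested compound plus 3 SD, cut at about 22% in these data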
Target sequence (Q00G26 whole entry, looked up): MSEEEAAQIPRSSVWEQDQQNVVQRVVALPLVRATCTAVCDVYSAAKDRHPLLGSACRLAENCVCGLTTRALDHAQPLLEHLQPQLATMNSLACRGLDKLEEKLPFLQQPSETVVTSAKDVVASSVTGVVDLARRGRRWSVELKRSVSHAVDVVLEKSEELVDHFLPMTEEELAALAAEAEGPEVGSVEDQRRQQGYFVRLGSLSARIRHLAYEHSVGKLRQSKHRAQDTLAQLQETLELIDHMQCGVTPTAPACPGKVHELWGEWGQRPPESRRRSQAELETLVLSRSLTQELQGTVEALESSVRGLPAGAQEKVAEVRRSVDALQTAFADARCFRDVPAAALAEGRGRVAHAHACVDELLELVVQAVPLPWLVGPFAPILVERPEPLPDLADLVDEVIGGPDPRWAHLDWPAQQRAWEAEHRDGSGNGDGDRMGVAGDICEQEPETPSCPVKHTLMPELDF
Target sequence (Q8WTS1 whole entry, looked up): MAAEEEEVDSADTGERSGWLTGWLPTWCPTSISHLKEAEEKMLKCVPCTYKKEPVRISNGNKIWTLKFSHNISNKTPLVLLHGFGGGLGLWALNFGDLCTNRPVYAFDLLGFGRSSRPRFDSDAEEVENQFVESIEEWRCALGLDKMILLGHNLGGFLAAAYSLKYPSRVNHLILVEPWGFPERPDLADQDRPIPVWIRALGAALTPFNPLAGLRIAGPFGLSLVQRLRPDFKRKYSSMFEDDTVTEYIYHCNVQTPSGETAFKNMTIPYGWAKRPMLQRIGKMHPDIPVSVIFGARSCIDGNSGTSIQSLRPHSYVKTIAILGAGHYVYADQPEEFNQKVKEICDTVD
Rin1-Abl confirm: Rin1-Abl binding inhibitor retest, confirmation, biochemical, TR-FRET | shares compounds with Rin1 Abl inh | purified proteins | inhibition, % at 7.35 µM | hit rate 49% among 1,300
GFP quench: GFP fluorescence inhibitors and quenchers, artefact control for Rin1-Abl interaction inhibitor project, biochemical; inhibition, % at 6.75 µM; AID 602125, 2011; hit rate 8.5% among 1,300; shares compounds with Rin1 Abl inh; inhibitors/quenchers counterscreen;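 note: ABL1-eGFP fusion protein alone without its partner RIN1-SBP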
GFP quench DR: GFP fluorescence inhibitors and quenchers, dose response, artefact control for Rin1-Abl interaction inhibitor project, biochemical. shares compounds with Rin1 Abl inh. GFP fluorescence interference/quenching counterscreen. IC50, µM. 230 tested, under 10 active. AID 602182, 2012; call rule not given here;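 note: ABL1-eGFP fusion protein alone without its RIN1 binding partner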
ABHD5-PLIN5 conf: ABHD5-PLIN5 interaction inhibitors, confirmation, biochemical, luminescence; shares compounds with ABHD5 PLIN5 PPI; inhibition, % at 4 µM; hit rate 67% among 2,200; AID 651612, 2012; in the data active = inhibition above about 23%
HNF4 split-luc: HNF4 dimerization inhibitors, counter-screen for ABHD5-PLIN5 interaction inhibitor project, biochemical, split-luciferase complementation, luminescence | shares compounds with ABHD5 PLIN5 PPI | inhibition, % at 4 µM | hit rate 77% among 2,200 | AID 651674, 2012;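 active = mean inhibition across replicate wells exceeding the computed hit threshold, cut at about 13% in these data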;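 note: light from luciferase halves that rejoin when HNF4 fusion proteins dimerize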
Large screens that a line does not name were inactive (follow-up assays come after a bar, where shown). Cut-off read from the data, not from the text of the source, unless noted: active = inhibition above about 6.5%; inactive = the rest.

O=C(/C=C/c1cccnc1)c1cccc(O)c1	Rin1 Abl inh 8.6, ABHD5 PLIN5 PPI 63 (no result: XiGFP reactiv) | Rin1-Abl confirm 10 | GFP quench inactive | ABHD5-PLIN5 conf 81 | HNF4 split-luc 90
Cc1ccc(NC(=O)CN(C)C(=O)CSc2nc3ccccc3c(=O)n2CCO)cc1	Rin1 Abl inh 10.7 | Rin1-Abl confirm 9.0 | GFP quench inactive
O=C1C=CC2=C3c4cc(O)c(O)cc4CC3(O)COC2=C1O (stereo unspecified)	Rin1 Abl inh 67, NadD block 48, ABHD5 PLIN5 PPI 28 (not shown: XiGFP reactiv, Rpn11 inh) | Rin1-Abl confirm 73 | GFP quench 45 | ABHD5-PLIN5 conf 64 | HNF4 split-luc 33
COc1cccc(NC(=O)C/C(C)=N/NC(=O)c2ccccc2Cl)c1	none
CCc1nc2nc(C)c(NS(=O)(=O)c3ccc(CC(C)C)cc3)c(=O)n2[nH]1	Rin1 Abl inh 8.2 | Rin1-Abl confirm inactive | GFP quench inactive
CO[C@H]1CN(C)C(=O)c2ccc(NS(=O)(=O)c3ccc(-c4ccccc4)cc3)cc2OC[C@H](C)NC[C@@H]1C	none (no result: Rpn11 inh, Rin1 Abl inh, NadD block, ABHD5 PLIN5 PPI)
Cc1ccc(NC2CCCN(C(=O)CN3C(=O)c4ccccc4C3=O)C2)cc1C (stereo unspecified)	Rin1 Abl inh 9.8 | Rin1-Abl confirm inactive | GFP quench inactive
Cc1ccc(NC(=O)CCc2c(C)nn(-c3ccc(N4CCCCC4)nn3)c2C)cc1F	none
CN(C)S(=O)(=O)c1ccc(NC(=O)COc2ncnc3c2cnn3-c2ccccc2)cc1	Rin1 Abl inh 6.8 | Rin1-Abl confirm inactive | GFP quench inactive
COc1ccc(NC(=O)Nc2cccc3c2O[C@@H](CN(C)S(C)(=O)=O)[C@H](C)CN([C@H](C)CO)C3=O)cc1	none (no result: Rpn11 inh, Rin1 Abl inh, NadD block, ABHD5 PLIN5 PPI)
CN(CC(=O)Nc1cccc(C(F)(F)F)c1)C1=NS(=O)(=O)c2ccccc21	Rin1 Abl inh 9.9 | Rin1-Abl confirm inactive | GFP quench inactive
C[C@H]1COCn2nncc2CC[C@H](C)C(=O)N1	none (no result: Rpn11 inh, Rin1 Abl inh, NadD block, ABHD5 PLIN5 PPI)
C[C@@H]1CCCCO[C@@H](CN(C)C(=O)Nc2ccc(F)cc2)[C@@H](C)CN([C@@H](C)CO)C(=O)c2cc(NC(=O)Nc3ccc(C(F)(F)F)cc3)ccc2O1	none (no result: Rpn11 inh, Rin1 Abl inh, NadD block, ABHD5 PLIN5 PPI)
O=C1C(=Cc2ccco2)CCC1=Cc1ccco1	Rin1 Abl inh 12, ABHD5 PLIN5 PPI 37 (not shown: Rpn11 inh) | Rin1-Abl confirm 17 | GFP quench 29 | ABHD5-PLIN5 conf 59 | HNF4 split-luc 89
O=c1cc(-c2ccc(O)cc2)oc2c(O)c(O)c(O)c(O)c12	Rin1 Abl inh 37, ABHD5 PLIN5 PPI 34 (no result: XiGFP reactiv) | Rin1-Abl confirm 48 | GFP quench 22 | ABHD5-PLIN5 conf inactive | HNF4 split-luc 14
CCN(CC)S(=O)(=O)c1ccc(S(=O)(=O)N2CCC(C(=O)NC3CCN(Cc4ccccc4)CC3)CC2)cc1	none (no result: XiGFP reactiv)
CCN=c1scc(C)n1/N=C/c1ccc(O)c(O)c1O	Rin1 Abl inh 20 (no result: XiGFP reactiv) | Rin1-Abl confirm 16 | GFP quench 12
CO[C@@H]1CN(C)C(=O)c2cc(NC(=O)CC(F)(F)F)ccc2OC[C@@H](C)N(C(=O)c2ccccc2F)C[C@@H]1C	none (no result: Rpn11 inh, Rin1 Abl inh, NadD block, ABHD5 PLIN5 PPI)
COCCNC(=O)C[C@H]1C[C@H]2c3cc(NS(=O)(=O)c4ccccc4)ccc3O[C@H]2[C@@H](CO)O1	none (no result: Rpn11 inh, Rin1 Abl inh, NadD block, ABHD5 PLIN5 PPI)
CCCn1nc(C(=O)N(C)CC(=O)Nc2ccc(OCC)c(OCC)c2)c2ccccc2c1=O	Rin1 Abl inh 21.2 | Rin1-Abl confirm 34.3 | GFP quench inactive | GFP quench DR inactive

Screens: PubChem BioAssay, several laboratories
